In brackets after ≈: the same amount, converted by molar mass. *1 amine or outer side, *2 acyl side, *3 side chain or, on linkers, in order; H or OH if unused. Where a SMILES comes first, the peptide text is derived from it. [ ]: non-standard residue; d: D form. The star is where a group is joined. X2 = CC(C)[C@H](N[*:1])C(=O)NC(=O)[*:2]; X1 = Fc1ccc2c(C3CCN(*)CC3)noc2c1; Boc = CC(C)(C)OC(=O)*; OcHex = C1CCC(O*)CC1
Legend:
Type in all cases: functional
Fusarium oxysporum [1] = assay: Antifungal activity against Fusarium oxysporum after 24 hrs by agar well diffusion method
Method in brief: (§1)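 Fungi subcultured in 25 mL nutrient broth for one day to give inoculum, then spread on solidified Sabouraud agar. Wells punched with a 6 mm cork borer and filled with 0.1 mL test solution in DMSO, prepared from a 1 mg/mL stock. Bavistin as reference, DMSO as negative control. Read-out is inhibition zone diameter (mm).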

Klebsiella pneumoniae [2] = assay: Antimicrobial activity against Klebsiella pneumoniae after 24 hrs by agar well diffusion method
Method in brief: (§2)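 Bacteria grown in nutrient broth at 37 °C for 24 h, subcultured in 25 mL broth at room temperature, then spread on nutrient agar. Wells (6 mm cork borer) filled with 0.1 mL test solution in DMSO, prepared from a 1 mg/mL stock. Amoxicillin as reference, DMSO as negative control. Plates kept 24 h at 37 °C; inhibition zone measured in mm.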

Xanthomonas oryzae [3] = assay: Antimicrobial activity against Xanthomonas oryzae after 24 hrs by agar well diffusion method
Aspergillus flavus [4] = assay: Antifungal activity against Aspergillus flavus after 24 hrs by agar well diffusion method; method in brief: as §1
Aspergillus niger [5] = assay: Antifungal activity against Aspergillus niger after 72 hrs by microdilution method
Fusarium oxysporum [6] = assay: Antifungal activity against Fusarium oxysporum after 72 hrs by microdilution method
Xanthomonas oryzae [7] = assay: Antimicrobial activity against Xanthomonas oryzae after 72 hrs by microdilution method
Aspergillus flavus [8] = assay: Antifungal activity against Aspergillus flavus after 72 hrs by microdilution method
Escherichia coli [9] = assay: Antimicrobial activity against Escherichia coli after 24 hrs by agar well diffusion method; method in brief: as §2
Aspergillus niger [10] = assay: Antifungal activity against Aspergillus niger after 24 hrs by agar well diffusion method; method in brief: as §1
Staphylococcus [11] = assay: Antimicrobial activity against coagulase positive Staphylococcus after 72 hrs by microdilution method
Escherichia coli [12] = assay: Antimicrobial activity against Escherichia coli after 72 hrs by microdilution method
Staphylococcus [13] = assay: Antimicrobial activity against coagulase positive Staphylococcus after 24 hrs by agar well diffusion method; method in brief: as §2
Klebsiella pneumoniae [14] = assay: Antimicrobial activity against Klebsiella pneumoniae after 72 hrs by microdilution method

| SMILES | inhibition zone (IZ) (Fusarium oxysporum [1]) [mm] | inhibition zone (IZ) (Klebsiella pneumoniae [2]) [mm] | inhibition zone (IZ) (Xanthomonas oryzae [3]) [mm] | inhibition zone (IZ) (Aspergillus flavus [4]) [mm] | MIC (Aspergillus niger [5]) [µg/mL] | MIC (Fusarium oxysporum [6]) [µg/mL] | MIC (Xanthomonas oryzae [7]) [µg/mL] | MIC (Aspergillus flavus [8]) [µg/mL] | inhibition zone (IZ) (Escherichia coli [9]) [mm] | inhibition zone (IZ) (Aspergillus niger [10]) [mm] | MIC (Staphylococcus [11]) [µg/mL] | MIC (Escherichia coli [12]) [µg/mL] | inhibition zone (IZ) (Staphylococcus [13]) [mm] | MIC (Klebsiella pneumoniae [14]) [µg/mL] |
| --- | --- | --- | --- | --- | --- | --- | --- | --- | --- | --- | --- | --- | --- | --- |
| N[C@@H](Cc1ccccc1)C(=O)N1CCC(c2noc3cc(F)ccc23)CC1.O=C(O)C(F)(F)F | 14 | 10 | 11 | 11 | 18 | 21 | 15 | 22 | 14 | 16 | 18 | 20 | 9 | 16 |
| CC(C)(C)OC(=O)N[C@@H](Cc1ccccc1)C(=O)O | – | – | – | – | > 50 | > 50 | > 50 | > 50 | – | – | > 50 | > 50 | – | > 50 |
| Fc1ccc2c(C3CCNCC3)noc2c1 | 4 | 3 | 4 | 2 | > 50 | > 50 | > 50 | > 50 | 3 | 3 | > 50 | > 50 | 3 | > 50 |
| CC(C)[C@H](NC(=O)CNC(=O)[C@@H]1CCCN1C(=O)[C@H](Cc1ccccc1)NC(=O)CNC(=O)[C@H](CCC(=O)OC1CCCCC1)NC(=O)CNC(=O)OC(C)(C)C)C(=O)NCC(=O)N[C@H](C(=O)N1CCC[C@H]1C(=O)NCC(=O)N[C@H](C(=O)NCC(=O)N[C@H](C(=O)N1CCC[C@H]1C(=O)NCC(=O)N[C@H](C(=O)NCC(=O)N[C@H](C(=O)N1CCC[C@H]1C(=O)NCC(=O)N[C@@H](Cc1ccccc1)C(=O)NCC(=O)N[C@@H](Cc1ccccc1)C(=O)N1CCC[C@H]1C(=O)NCC(=O)N[C@@H](Cc1ccccc1)C(=O)NCC(=O)N[C@@H](Cc1ccccc1)C(=O)N1CCC[C@H]1C(=O)O)C(C)C)C(C)C)C(C)C)C(C)C)C(C)C (Boc-GE(OcHex)GFPGVGVPGVGVPGVGVPGFGFPGFGFP-OH) | – | – | – | – | > 50 | > 50 | > 50 | > 50 | – | – | > 50 | > 50 | – | > 50 |
| CC(C)(C)OC(=O)N[C@@H](Cc1c[nH]c2ccccc12)C(=O)O | – | – | – | – | > 50 | > 50 | > 50 | > 50 | – | – | > 50 | > 50 | – | > 50 |
| CC[C@@H](C)[C@H](NC(=O)CNC(=O)CNC(=O)OC(C)(C)C)C(=O)N1CCC[C@H]1C(=O)O | – | – | – | – | > 50 | > 50 | > 50 | > 50 | – | – | > 50 | > 50 | – | > 50 |
| NCC(=O)N[C@@H](Cc1ccccc1)C(=O)NCC(=O)N[C@@H](Cc1ccccc1)C(=O)N1CCC[C@H]1C(=O)N1CCC(c2noc3cc(F)ccc23)CC1.O=C(O)C(F)(F)F (H-GFGFP-X1) | 23 | 18 | 20 | 21 | 6 | 8 | 9 | 8 | 25 | 29 | 8 | 8 | 18 | 6 |
| N[C@@H](Cc1c[nH]c2ccccc12)C(=O)N1CCC(c2noc3cc(F)ccc23)CC1.O=C(O)C(F)(F)F | 7 | 5 | 6 | 4 | 32 | 39 | 26 | 41 | 8 | 11 | 36 | 38 | 4 | 31 |
| COC(=O)Nc1nc2ccccc2[nH]1 [CARBENDAZIM] | 10 | – | – | 7 | 22 (≈ 115 µM) | 25 (≈ 131 µM) | – | 26 (≈ 136 µM) | – | 12 | – | – | – | – |
| CC[C@@H](C)[C@H](NC(=O)CNC(=O)CN)C(=O)N1CCC[C@H]1C(=O)N1CCC(c2noc3cc(F)ccc23)CC1.O=C(O)C(F)(F)F | 18 | 14 | 15 | 14 | 13 | 17 | 12 | 16 | 20 | 22 | 14 | 15 | 12 | 12 |
| CC(C)(C)OC(=O)NCC(=O)NCC(=O)N[C@@H](Cc1ccccc1)C(=O)N1CCC[C@H]1C(=O)O (Boc-GGFP-OH) | – | – | – | – | > 50 | > 50 | > 50 | > 50 | – | – | > 50 | > 50 | – | > 50 |
| CC1(C)S[C@@H]2[C@H](NC(=O)[C@H](N)c3ccc(O)cc3)C(=O)N2[C@H]1C(=O)O [AMOXICILLIN] | – | 8 | 8 | – | – | – | 18 (≈ 49.3 µM) | – | 11 | – | 23 (≈ 62.9 µM) | 24 (≈ 65.7 µM) | 7 | 20 (≈ 54.7 µM) |
| CC(C)[C@H](NC(=O)CNC(=O)[C@@H]1CCCN1C(=O)[C@H](Cc1ccccc1)NC(=O)CNC(=O)[C@H](Cc1ccccc1)NC(=O)CNC(=O)[C@@H]1CCCN1C(=O)[C@H](Cc1ccccc1)NC(=O)CNC(=O)[C@@H](NC(=O)CNC(=O)[C@@H]1CCCN1C(=O)[C@@H](NC(=O)NC(=O)[C@@H](NC(=O)CNC(=O)[C@@H]1CCCN1C(=O)[C@H](Cc1ccccc1)NC(=O)CNC(=O)[C@H](CCC(=O)OC1CCCCC1)NC(=O)CNC(=O)OC(C)(C)C)C(C)C)C(C)C)C(C)C)C(=O)NCC(=O)N[C@H](C(=O)N1CCC[C@H]1C(=O)NCC(=O)N[C@H](C(=O)NCC(=O)N[C@@H](Cc1ccccc1)C(=O)N1CCC[C@H]1C(=O)O)C(C)C)C(C)C (Boc-GE(OcHex)GFPG[X2]VPGVGFPGFGFPGVGVPGVGFP-OH) | – | – | – | – | > 50 | > 50 | > 50 | > 50 | – | – | > 50 | > 50 | – | > 50 |
| CC(C)[C@H](NC(=O)CNC(=O)OC(C)(C)C)C(=O)NCC(=O)N[C@H](C(=O)N1CCC[C@H]1C(=O)O)C(C)C (Boc-GVGVP-OH) | – | – | – | – | > 50 | > 50 | > 50 | > 50 | – | – | > 50 | > 50 | – | > 50 |
| C[C@H](NC(=O)CNC(=O)CNC(=O)OC(C)(C)C)C(=O)N1CCC[C@H]1C(=O)O (Boc-GGAP-OH) | – | – | – | – | > 50 | > 50 | > 50 | > 50 | – | – | > 50 | > 50 | – | > 50 |
| CC(C)[C@H](NC(=O)CNC(=O)[C@@H]1CCCN1C(=O)[C@H](Cc1ccccc1)NC(=O)CNC(=O)[C@H](CCC(=O)O)NC(=O)CN)C(=O)NCC(=O)N[C@H](C(=O)N1CCC[C@H]1C(=O)NCC(=O)N[C@H](C(=O)NCC(=O)N[C@H](C(=O)N1CCC[C@H]1C(=O)NCC(=O)N[C@H](C(=O)NCC(=O)N[C@H](C(=O)N1CCC[C@H]1C(=O)NCC(=O)N[C@@H](Cc1ccccc1)C(=O)NCC(=O)N[C@@H](Cc1ccccc1)C(=O)N1CCC[C@H]1C(=O)NCC(=O)N[C@@H](Cc1ccccc1)C(=O)NCC(=O)N[C@@H](Cc1ccccc1)C(=O)N1CCC[C@H]1C(=O)N1CCC(c2noc3cc(F)ccc23)CC1)C(C)C)C(C)C)C(C)C)C(C)C)C(C)C.O=C(O)C(F)(F)F (H-GEGFPGVGVPGVGVPGVGVPGFGFPGFGFP-X1) | 31 | 17 | 18 | 32 | 3 | 4 | 9 | 3 | 15 | 36 | 11 | 10 | 20 | 9 |
| C[C@H](NC(=O)CNC(=O)CN)C(=O)N1CCC[C@H]1C(=O)N1CCC(c2noc3cc(F)ccc23)CC1.O=C(O)C(F)(F)F (H-GGAP-X1) | 16 | 12 | 13 | 13 | 15 | 19 | 13 | 18 | 18 | 19 | 16 | 17 | 11 | 14 |
| N[C@@H](Cc1ccc(O)cc1)C(=O)N1CCC(c2noc3cc(F)ccc23)CC1.O=C(O)C(F)(F)F | 6 | 4 | 5 | 3 | 34 | 41 | 29 | 43 | 7 | 10 | 39 | 40 | 4 | 34 |
| CC(C)(C)OC(=O)NCC(=O)N[C@@H](Cc1ccccc1)C(=O)NCC(=O)N[C@@H](Cc1ccccc1)C(=O)N1CCC[C@H]1C(=O)O (Boc-GFGFP-OH) | – | – | – | – | > 50 | > 50 | > 50 | > 50 | – | – | > 50 | > 50 | – | > 50 |

— ChEMBL document CHEMBL1667766, “Synthesis of elastin based peptides conjugated to benzisoxazole as a new class of potent antimicrobials--A novel approach to enhance biocompatibility” (2011)
